HSF1 activator: increases HSF-1 driven luciferase reporter signal; hit rate 1.7% among 300,000; NIH3T3-HGL HSF-1 luciferase reporter, MG132, 8 h; 100% = twice DMSO control signal; AID 504408; activation, % at 9 µM;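 active means mean replicate activation of at least 50% with a set share of replicates each reaching 50%; inconclusive means only one of those two conditions met; inactive means mean below 50% and too few replicates reaching it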
HSF1 inhib: HSF1 inhibition. NIH3T3-HGL HSE-luciferase, MG132-induced, luminescence 8 h; hits give low values. activity change, negative = inhibition, % at 7.5 µM (by protocol). hit rate 0.77% among 300,000. AID 2098;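 active means more than half of replicate wells show activity change below -50%, luminescence cut by over half; inconclusive means some wells, but at most half, below -50%; inactive means no replicate well below -50%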;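 further: luciferase reports HSF-1 transcriptional activity via heat shock element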
HCV core dimer: HCV core protein dimerization inhibition | TR-FRET GST/Flag-core106 dimerization, 1536-well | inhibition, % at 5 µM | hit rate 0.33% among 300,000;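 active means inhibition above the mean of all tested compounds plus 3 SD, set per screening campaign, cut at about 45% in these data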
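Test system: GST/Flag-tagged HCV core106 proteins; Medium: KF-containing HEPES buffer, pH 7.45, DTT, CHAPS, BSA; Times: compound-protein-antibody incubation 4 h at 22.5 °C; Detection: TR-FRET 671 and 617 nm emission; Benchmarks: wells lacking GST-core106 and wells with excess unlabelled core106.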
ALR H2O2 inh: blocks human ALR sulfhydryl oxidase activity; hit rate 3.8% among 290,000; inhibition, % (no concentration beside the values); purified ALR, DTT oxidation, H2O2 HRP-luminol luminescence; P55789;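 active means mean replicate inhibition above about 79%, with every replicate also reaching it, limit read from the data; inconclusive means only one of the two criteria met; inactive means mean below limit and not every replicate reaching it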
Target sequence (P55789 whole entry, looked up): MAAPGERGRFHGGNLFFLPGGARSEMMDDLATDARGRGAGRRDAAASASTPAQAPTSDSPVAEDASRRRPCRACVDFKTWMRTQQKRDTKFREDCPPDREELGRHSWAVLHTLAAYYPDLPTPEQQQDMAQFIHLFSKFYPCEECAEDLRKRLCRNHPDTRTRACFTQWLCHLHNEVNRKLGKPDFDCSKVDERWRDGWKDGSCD
PHOSPHO1 block: PHOSPHO1 (human) inhibition; Q8TCT1; hit rate 1.1% among 290,000; recombinant PHOSPHO1, absorbance phosphatase assay; inhibition, % at 13.3 µM; in the data active means inhibition above about 60%
Target sequence (Q8TCT1 whole entry, looked up): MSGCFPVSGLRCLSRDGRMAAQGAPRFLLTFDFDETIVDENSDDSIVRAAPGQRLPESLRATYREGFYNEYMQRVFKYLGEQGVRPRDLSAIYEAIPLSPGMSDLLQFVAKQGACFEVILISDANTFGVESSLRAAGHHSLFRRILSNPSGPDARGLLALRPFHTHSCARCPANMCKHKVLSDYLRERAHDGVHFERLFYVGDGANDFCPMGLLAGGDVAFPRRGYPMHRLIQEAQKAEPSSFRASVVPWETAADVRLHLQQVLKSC
AI-2 QS mod: Vibrio harveyi AI-2 quorum sensing modulation. Vibrio harveyi JMH597 AI-2 luminescence/OD600 ratio, 9 h; hits give low values; strain lacks LuxN and CqsS sensors; 0 = neutral-control median. activity change, % at 7.5 µM. hit rate 0.4% among 300,000; in the data active means activity change below about -75%, passing the limit was not always enough; inconclusive means no clear call, values can overlap the other calls;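 further: luminescence divided by OD600 gain over 9 h not by final OD600 alone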
Large screens that a line does not name were inactive. Sampled rows, rich in hits. Any-hit rate of the full collection: about 6.8%.

c1ccc(-c2nn3c(Cn4cnc5ccccc54)nnc3s2)cc1	PHOSPHO1 block 66
CCCN(CCC)C(=S)NC(=O)c1ccc(-c2ccccc2)cc1	ALR H2O2 inh 99
COc1ccc2cc(C3C(C#N)=C(N)OC(C)=C3C(C)=O)c(Cl)nc2c1 (configuration not stated)	ALR H2O2 inh 96
Cc1cc(C)c(S(=O)(=O)c2ccccc2C(C)C)c(=O)[nH]1	none (no result: HCV core dimer, PHOSPHO1 block)
CC(=O)NS(=O)(=O)c1ccc(N=c2ssc3c2-c2cc(C)c(C)cc2NC3(C)C)cc1	ALR H2O2 inh 99
COc1ccc(-n2c(CNC(=O)COc3ccc(Cl)cc3)n[nH]c2=S)cc1	ALR H2O2 inh 88
C=CCn1c(NCc2ccc3c(c2)OCO3)nc2ccccc21	none (no result: HSF1 activator, HSF1 inhib)
COc1cccc(C(=O)c2c[nH]c(C(=O)NCc3ccco3)c2)c1	HSF1 inhib -56
NC(=O)C1CCN(CC(O)COCc2ccccc2Cl)CC1 (configuration not stated)	none
CC(C)c1ncc(S(=O)(=O)c2ccc(C(F)(F)F)cn2)c(N)n1	none (no result: ALR H2O2 inh)
Nc1ccc(C23CC4CC(CC(CO)(C4)C2)C3)cc1	ALR H2O2 inh 93
O=c1c2ccccc2c2ccccc2c(=O)n1CC1CCCO1 (configuration not stated)	ALR H2O2 inh 99.1
O=C(COc1ccccc1F)NCc1ccc(-n2cccc2)cc1	none
COc1ccc(NC(=O)Nc2ccccc2F)c(C)c1	none
COc1ccccc1C(=O)Nc1nc2ccccc2[nH]1	HSF1 inhib -83.0
Cc1ccc(NS(=O)(=O)c2ccc3[nH]c(=O)[nH]c3c2)cc1	none (no result: ALR H2O2 inh)
O=C(Cc1ccsc1)NCc1ccccc1F	none
C/C(CC(=O)Nc1cccc2c1CCCC2)=N\NC(=O)Cc1ccccc1	none (no result: ALR H2O2 inh)
Cc1ccc(-n2c(-c3cccc(C)c3)n[nH]c2=S)cc1	PHOSPHO1 block 102
O=C(NCC1CCCO1)c1cc2c([nH]c3ccccc32)c(-c2cccc(Cl)c2)n1 (configuration not stated)	none
CC1(C)CC(=O)C=C(Nc2ccc([N+](=O)[O-])cc2)C1	none
CSc1nc2ccc(NS(=O)(=O)c3ccc([N+](=O)[O-])cc3)cc2s1	HSF1 inhib -89
Brc1cccc(CNc2nc3ccccc3n2CCN2CCCCC2)c1	none (no result: ALR H2O2 inh)
CCN(CC)c1ccc(/C=C2\SC(N)=NC2=O)cc1	ALR H2O2 inh 98.6 (no result: HCV core dimer)
CCn1ncc(/C=C/C(=O)c2ccccc2)c1C	HSF1 activator 53
CC(C)(C)NC(=O)CC1C[C@H](C(=O)N2CCCCC2)[C@@]2(CCc3ccccc3)c3[nH]c4ccccc4c3CCN2C1=O (some centres not stated)	none (no result: HSF1 activator, HSF1 inhib, HCV core dimer, PHOSPHO1 block, AI-2 QS mod)
CC(=O)Nc1ccc(SCc2c(C)noc2C)cc1	ALR H2O2 inh 99
O=C(CCCn1c(=O)[nH]c2ccsc2c1=O)N1CCCCC1	none
COc1cc(C)nc(NCc2ccccc2)n1	none (no result: ALR H2O2 inh)
CCOc1cccc(-c2nnc3sc(-c4cc(OC)c(OC)c(OC)c4)nn23)c1	none (no result: AI-2 QS mod)
O=C(c1ccccc1Br)N1CCc2c([nH]c3ccccc23)C1	ALR H2O2 inh 83
Cc1cnc(NC(=O)c2cccs2)s1	HSF1 activator 83
O=C(/C=C/c1ccco1)Nc1cccc(C(=O)Nc2ccccc2C(=O)O)c1	ALR H2O2 inh 95.2
COc1ccc2oc(C(=O)OCC(=O)N(CCC#N)c3ccccc3)c(C)c2c1	none
NC(=O)N/N=C/c1sc(=O)n(-c2ccccc2)c1Cl	none (no result: ALR H2O2 inh)
C/C(CC(=O)Nc1ccc2ccccc2c1)=N\NC(=O)c1ccc(O)c(O)c1	HSF1 activator 55, ALR H2O2 inh 99
Cc1nc(NC(=O)c2ccc(Cl)cc2)sc1Cc1ccc2c(c1)OCO2	PHOSPHO1 block 71
Cc1ccc2c(c1)c(C)c(C)n2CC(O)Cn1nnc2ccccc21 (configuration not stated)	HSF1 inhib -89
COc1cccc(C(=O)NNC(=O)c2ccccc2)c1	none (no result: HCV core dimer)
COc1cccc(N2CCN(c3ccc4nnc(CCC(=O)Nc5ccccn5)n4n3)CC2)c1	ALR H2O2 inh 95.2
CC(C)n1c(=N)c(C(=O)NCCc2ccccc2)cc2c(=O)n3ccccc3nc21	PHOSPHO1 block 63
CCCc1cnc(N2CCN(C(=O)c3ccccc3)CC2)nc1	none
COc1ccc(OC)c(-c2cc(C(=O)N/N=C/c3ccc(F)cc3)c3ccccc3n2)c1	none (no result: PHOSPHO1 block)
Cc1ccc(NC(=O)COC(=O)C2CC3C=CC2C3)cc1S(=O)(=O)N1CCCCC1 (configuration not stated)	HSF1 activator 63 (no result: ALR H2O2 inh)
COc1cc(SC)ccc1C(=O)NCCc1c[nH]c2ccccc12	none (no result: ALR H2O2 inh)
COc1cc(C(=O)N/N=C(\Cc2ncc[nH]2)c2ccccc2)cc(OC)c1OC	none (no result: HSF1 activator, HSF1 inhib)
CC(C)CCN1CCN(C2CCN(c3ccccc3)CC2)CC1CCO (configuration not stated)	ALR H2O2 inh 98.5
O=C(NCc1ccc(C(F)(F)F)cc1)C1CC(c2c(Cl)cccc2Cl)=NO1 (configuration not stated)	none
COCCNC(=S)Nc1ccccc1[N+](=O)[O-]	none (no result: ALR H2O2 inh)
COc1ccc(C(=O)NC2CCN(S(=O)(=O)c3ccccc3)CC2)cc1	none (no result: PHOSPHO1 block, AI-2 QS mod)
COc1ccc(NC(=O)c2cc3c(s2)CCC(C)C3)cc1S(=O)(=O)N1CCOCC1 (configuration not stated)	none
CC(=O)c1cccc(NC(=S)NC(=O)Cc2ccccc2)c1	none
Fc1ccccc1-n1cc(-c2ccccc2)[nH]c1=S	ALR H2O2 inh 93
O=C(CSc1nc(NS(=O)(=O)c2ccccc2)cc(=O)[nH]1)Nc1ccc(F)cc1	ALR H2O2 inh 98
O=C(N/N=C/c1ccco1)C1CC1c1ccccc1 (configuration not stated)	AI-2 QS mod -85.5
O=C(N/N=C\c1ccc([N+](=O)[O-])s1)C1COc2ccccc2O1 (configuration not stated)	AI-2 QS mod -86
CC(C)CN(C(=O)COC(=O)C12CC3CC(CC(C3)C1)C2)c1c(N)n(Cc2ccccc2)c(=O)[nH]c1=O	none (no result: PHOSPHO1 block, AI-2 QS mod)
O=C(c1cccs1)N1CCN(c2ccccc2)CC1	ALR H2O2 inh 98.2
CN1c2cccc3cccc(c23)N(C)C1c1cccs1	ALR H2O2 inh 90
O=C(Cn1cnc2c(nnn2-c2cccc(Cl)c2)c1=O)NCc1ccccc1	none
c1ccc(Cc2nn3c(COc4ccccc4)nnc3s2)cc1	PHOSPHO1 block 66
CC1=NN(C(=O)c2ccc(Cl)cc2)C(O)(c2ccccc2)C1 (configuration not stated)	none
COc1cc(-c2nc3ccccn3c2/N=C/c2ccc(F)cc2)ccc1O	ALR H2O2 inh 95
CC1CC(C)(C)NC(=S)N1CCC(=O)N1CCN(c2ccccc2)CC1 (configuration not stated)	ALR H2O2 inh inconclusive
O=C(O)/C(=C\C(=O)c1ccccc1)Nc1ccccc1	none
COc1ccc(CN2C(=O)C3C4C=CC(C4)C3C2=O)cc1 (configuration not stated)	ALR H2O2 inh 100
COc1ccc(OCCCC(=O)OC(C)C(=O)Nc2ccc(S(N)(=O)=O)cc2)cc1 (configuration not stated)	none (no result: PHOSPHO1 block)

Assay outcomes (PubChem)
